Paper PMC12393413 (bioRxiv, 2025)

How the values were obtained:
MDA-MB-468 cells = assay: Western blot analysis of UPR / PERK-eIF2α-ATF4 pathway proteins; format: cell-based, human; details: for baseline phosphorylation of PERK and eIF2α, inhibitor alone: Western blot; for effect on DH20931-induced accumulation of ATF4 protein / effect on DH20931-induced phosphorylation of PERK and eIF2α: co-treatment with DH20931, Western blot
Outline: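 Treatment lasted 24 h at 0, 2.5, 5, 10 or 20 μM test compound. Western blots were developed with BCIP/NBT substrate. Bands were quantified by densitometry and normalized to a loading control such as β-actin.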

4T1-CERS2^−/− cells = assay: Mitochondrial Ca2+ by Rhod-2 AM confocal microscopy; format: cell-based, mouse; details: 6 h
Outline: (§1)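 Cells were seeded on glass-bottom dishes and grown overnight to ~70% confluence, in triplicate. Exposure was 6 h to test compound (5 or 10 μM) or thapsigargin (1 or 2 μM) as ER Ca2+-depletion control. Cells were rinsed in HBSS and co-loaded 20 min at 37°C with 1 μM Mag-Fluo-4 AM (ER Ca2+) and 100 nM Rhod-2 AM (mitochondrial Ca2+).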

4T1-CERS2^+/+ cells = assay: as above; format: cell-based, mouse; details: 6 h
Outline: as §1

Compound | baseline phosphorylation of PERK and eIF2α, inhibitor alone (MDA-MB-468 cells) | effect on DH20931-induced accumulation of ATF4 protein (MDA-MB-468 cells) | effect on DH20931-induced phosphorylation of PERK and eIF2α (MDA-MB-468 cells) | mitochondrial Ca2+ increase in the absence of CerS2 (4T1-CERS2^−/− cells) | mitochondrial Ca2+ levels (4T1-CERS2^+/+ cells)
Cn1cc(-c2ccc3c(c2)CCN3C(=O)Cc2cccc(C(F)(F)F)c2)c2c(N)ncnc21 [GSK2606414] | decrease in the baseline phosphorylation levels of both PERK and eIF2α | attenuated the DH20931-induced accumulation of ATF4 protein | did not affect the DH20931-induced phosphorylation | – | –
C/C=C(/C)C(=O)O[C@H]1C(C)=C2[C@H]([C@@H]1OC(=O)CCCCCCC)[C@@](C)(OC(C)=O)C[C@H](OC(=O)CCC)[C@@]1(O)[C@H]2OC(=O)[C@@]1(C)O [Tg, thapsigargin] | – | – | – | completely abolished | increase in mitochondrial Ca^2+ levels
Cc1ccc2cc(-c3c(C)ccc(C(=O)c4c(-c5ccccc5)n(C)n(-c5ccccc5)c4=O)c3N)ccc2n1 [AMG44] | decrease in the baseline phosphorylation levels of both PERK and eIF2α | attenuated the DH20931-induced accumulation of ATF4 protein | markedly diminished it | – | –
